Compound activity (PubChem)
A selection: hits, their analogues and other compounds. The true share with any hit is near 5.8%.
Cl transport mod = modulates chloride dependent transport by human KCC2 | Q9H2X9 | KCC2 cells, thallium flux FluoZin-2 fluorescence | B-score of Tl+ flux slope (higher = more flux/activation; lower = inhibition) at 10 µM | 2.2% of 190,000 active;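 active = thallium flux slope and its plate-corrected score both differing from the plate sample mean at a set confidence after two filtering rounds, in either direction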;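 note: slope of fluorescence scaled to starting intensity during 10 to 20 s after thallium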
14-3-3 Bad PPI = disrupts binding of bovine 14-3-3 zeta to phospho-Bad peptide; P63103; TR-FRET 14-3-3zeta/Dy647-pBad peptide displacement, 1 h; inhibition, % at 21.7 µM; 0.71% of 220,000 active; AID 781;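 active = inhibition above about 70%, limit read from the data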;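 note: 0% = full 14-3-3 plus peptide FRET controls and 100% = background without 14-3-3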
Target sequence (P63103 whole entry, looked up): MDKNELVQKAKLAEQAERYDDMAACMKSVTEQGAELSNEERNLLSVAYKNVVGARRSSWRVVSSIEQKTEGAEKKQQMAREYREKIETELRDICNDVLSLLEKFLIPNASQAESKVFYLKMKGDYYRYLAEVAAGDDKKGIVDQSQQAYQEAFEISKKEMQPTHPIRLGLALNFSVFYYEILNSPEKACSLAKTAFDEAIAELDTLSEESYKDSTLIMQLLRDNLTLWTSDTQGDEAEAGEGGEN
ROMK primary = modulators of human ROMK potassium channel; Tet-inducible ROMK, thallium flux fluorescence; actives lie on both sides; B-score at 10 µM; 2% of 130,000 active; AID 1918;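 active = signal ratio slope over the read window, or its plate-corrected B-score, at least 3 SD from the plate mean, either direction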;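 note: B-score of the F/F0 ratio slope over 7 to 12 s after thallium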
Target sequence (P48048 whole entry, looked up): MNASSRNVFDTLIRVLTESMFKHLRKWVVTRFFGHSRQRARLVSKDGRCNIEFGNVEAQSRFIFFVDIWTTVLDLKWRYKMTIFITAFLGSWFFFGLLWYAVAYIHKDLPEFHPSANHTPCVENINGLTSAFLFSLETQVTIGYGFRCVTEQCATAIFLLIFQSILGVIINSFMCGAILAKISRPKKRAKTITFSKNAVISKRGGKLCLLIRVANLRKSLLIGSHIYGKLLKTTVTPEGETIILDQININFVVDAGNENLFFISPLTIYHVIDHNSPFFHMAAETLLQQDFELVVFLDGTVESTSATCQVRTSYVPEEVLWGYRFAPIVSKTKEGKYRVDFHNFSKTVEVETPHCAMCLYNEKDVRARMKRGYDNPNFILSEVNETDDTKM
RBBP9 inhibitor = inhibitors of human serine hydrolase RBBP9; O75884; recombinant RBBP9, FP-Rh probe fluorescence polarization; inhibition, % at 7.94 µM; 0.2% of 220,000 active;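 active = inhibition above the campaign mean of all tested compounds plus 3 SD, cut at about 14% in these data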;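 note: plate controls were DMSO wells with RBBP9 for no effect and wells lacking RBBP9 protein for full effect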
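Measured by – fluorescence polarization · Test system – RBBP9 protein · Input – 2.5 µM RBBP9 dispensing solution, before mixing · Measure – percent inhibition from mP, scaled between DMSO and no-protein wells · Benchmarks – DMSO-treated enzyme wells and wells lacking RBBP9 · Times – preincubation 30 min plus labeling 45 min at 25 °C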
WT yeast gro inh = growth inhibition of WT yeast, mitochondrial fusion screen | mitochondrial fusion phenotypic screen, WT strain | inhibition, % at 10 µM | 2.1% of 190,000 active; in the data active = inhibition above about 58%; tested in S. cerevisiae
p47phox inh = blocks human p47phox regulatory protein of NADPH oxidases; P14598; p47phox/p22phox peptide binding, fluorescence polarization, 2 h; inhibition, % at 24.7 µM; 0.53% of 220,000 active; AID 1274;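 active = inhibition above about 30%, limit read from the data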;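 note: 0% = p47phox with labelled peptide and 100% = labelled peptide alone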
An asterisk follows results filed as active; . = not tested or not shown; [ ] = dose if it differs, or a comment.

SMILES	Cl transport mod	14-3-3 Bad PPI	ROMK primary	RBBP9 inhibitor	WT yeast gro inh	p47phox inh
CCOC(=O)N1CCN(C(=O)c2cc(COc3ccc4ncccc4c3)on2)CC1	-0.71	-12	1.2	0	-2	-9
Cc1ccc(-c2nnc(N3CCN(C(=O)COc4ccccc4)CC3)c3ccccc23)cc1	-1.7	-6	-2.4	-8	54	2
Cc1ccc(NC(=S)N(CCN2CCCCC2)Cc2ccco2)cc1Cl	0.59	-13	-0.15	-2	12	-3
O=C(CSc1nc2ccccc2c(=O)n1-c1ccccc1)N1CCc2ccccc21	0.18	31	.	-2	6	50*
COc1ccc(NC(=O)Cc2ccc(Cl)c(Cl)c2)cn1	-0.014	-4	-1	-4	3	-6
Cc1nn(Cc2ccccc2)c(C)c1NC(=O)CSc1nc2c(c(C(F)(F)F)n1)CCc1ccccc1-2	-0.56	33	0.68	-1	-1	42*
CCOC(=O)c1sc(NC(=O)C(C)C)c(C#N)c1C	0.088	-5	0.86	4	12	-2
Cc1cc(NC(=O)c2ccccc2F)nc2c1c(=O)oc1ccccc12	-0.009	32	-0.018	5	4	-29
N#CC(c1ccccc1)c1ccc2c(C(F)(F)F)cc(C(F)(F)F)nc2n1 (stereo unspecified)	1.7	-13	-0.46	1	74*	-51
C=CCN1C(=O)NC(c2ccc(OC)cc2)(C(F)(F)F)S/C1=C(\C#N)c1nnc(N2CCOCC2)n1-c1ccccc1 (stereo unspecified)	-0.84	-23	-0.58	-3	-6	-13
CN1C(C(=O)NCc2cccc(Br)c2)CC2Cn3c(nc4cc5ccccc5cc43)C21 (stereo unspecified)	-1.2	-2	.	.	.	-21
O=C(CN1CCOCC1)Nc1c2c(nc3ccccc13)N(Cc1ccccc1)CC2	0.077	77*	.	-9	8	-4
O=c1c(-c2ccc(Cl)cc2)[n+]([O-])c2ccccc2n1O	9.6*	1	-1	-2	10	1
Cc1cccc(C)c1NC1=NC(=S)N(c2ccc(C(=O)O)cc2)C12CCCCC2	0.68	-1	-0.66	-2	-18	-4
COc1cc(CNn2cn[nH]c2=S)cc(Cl)c1OCc1ccccc1	0.0057	3	.	-2	31	-9
CCC(=O)NCC(c1cccs1)N1CCOCC1 (stereo unspecified)	0.038	85*	.	-4	-11	1
Cc1nc2cc(-c3ccc(Cl)cc3)nn2c(C)c1CCC(=O)NC(C)c1ccc2c(c1)OCCO2 (stereo unspecified)	0.013	3	0.28	-4	71*	-10
Cc1ccc(C(=O)NC(=S)NNC(=O)COc2ccccc2C)cc1	31*	-24	3*	3	33	-1
COc1ccc(C2(C#N)CCC(=O)N2c2ccccc2)cc1 (stereo unspecified)	0.0096	6	.	5	.	-9
CSc1cccc(CN2CCN(CCC(C)C)C(CCO)C2)c1 (stereo unspecified)	.	-7	-0.67	3	15	-2
Cc1ccc(S(=O)(=O)N(C)c2c(C)ccc(S(=O)(=O)NC(C)(C)C)c2C)cc1	0	-2	.	-3	13	-8
O=c1c2c(-c3ccccc3)csc2nc2c3ccccc3c(NCCN3CCOCC3)nn12	-0.87	43	-1	-10	17	74*
Cc1sc2ncn(CC(=O)NCC3COc4ccccc4O3)c(=O)c2c1S(=O)(=O)N1CCCCC1 (stereo unspecified)	-0.13	-5	0.94	8	-10	4
COc1ccc(CNC(=O)COC(=O)[C@H](Cc2c[nH]c3ccccc23)NC(=O)c2cccs2)cc1	0.13	2	.	-5	-9	-12
O=S(=O)(NCC(Nc1ccc(Cl)cc1)c1ccccc1)c1ccccc1 (stereo unspecified)	0.39	-5	0.23	-10	83*	2
SMILES	Cl transport mod	14-3-3 Bad PPI	ROMK primary	RBBP9 inhibitor	WT yeast gro inh	p47phox inh
COc1ccccc1-n1c(=O)oc2ccc(Cl)cc2c1=O	0.23	-11	.	-4	76*	-4
O=C(OCc1nnc(-c2ccccc2)o1)C1CC(=O)N(Cc2ccco2)C1 (stereo unspecified)	-0.52	6	-0.11	-12	23	10
Cc1ccc(C)c(OCc2nc3ccc(S(=O)(=O)Nc4c(C)n(C)n(-c5ccccc5)c4=O)cc3[nH]2)c1	-0.76	2	-0.42	-11	10	2
COCCN(C(=O)Cc1cccs1)C(C(=O)NCc1ccc(OC)cc1)c1ccc(C(C)C)cc1 (stereo unspecified)	-3.2	-13	.	-5	61*	-5
Cc1c(NC(=S)NC(=O)c2ccco2)cccc1-c1nc2ncccc2o1	13*	9	-0.88	-1	-5	9
CC(C)c1ccc(NC(=S)N(C)CCc2ccccn2)cc1	0.021	-5	.	-5	74*	4
CC(=O)Nc1ccc(S(=O)(=O)N2CCN(Cc3ccccc3[N+](=O)[O-])CC2)cc1	-0.26	-9	-2.3	-2	-4	-15
CCOC(=O)c1ccccc1NC(=S)N1CCC(C)CC1	1.1	-11	0.17	-12	7	-5
C=CCOC(=O)/C(=C\C=C\c1ccccc1)NC(=O)c1ccccc1	-3.7	-8	-0.2	0	10	-40
N#Cc1ccc(-c2ccc(OCC(=O)NCCCN3CCCC3=O)cc2)cc1	-2.5	-8	-0.89	-9	-7	-7
Cc1ccccc1OCC(=O)N/N=C/C=C/c1ccccc1	-1	-1	-0.052	-7	8	0
Cc1cc(C)[n+](-c2ccc(Oc3ccccc3)c(S(=O)(=O)[O-])c2)[nH]1	-0.0017	3	.	-7	.	-2
CCOC(=O)C(=NC(C)CC)NNc1ccc(Br)cc1 (stereo unspecified)	-0.15	1	-0.39	-2	70*	1
O=C(NCCc1ccccc1)c1ccc(NCC2CCCO2)c([N+](=O)[O-])c1 (stereo unspecified)	-2.2	47	0.35	-1	29	-10
CC1CC(C)(C)Nc2ccc(N=O)cc21 (stereo unspecified)	0.35	-7	0.24	-2	75*	0
COc1cc2c(cc1NC(=O)Nc1ccc(C)cc1)oc1ccccc12	-0.69	-12	1.2	4	96*	1
CC(NC(=O)COc1ccccc1-c1ccccc1)c1ccccc1 (stereo unspecified)	-0.45	2	.	-9	71*	-13
O=[N+]([O-])c1c(C(Cl)Cl)nn(-c2ccc(Cl)cc2)c1N1CCCCC1	0.62	7	1.8	1	75*	-5
COc1cccc(CN2CCN(Cc3nc(C(C)C)cs3)CC2CCO)c1 (stereo unspecified)	0.45	-3	0.57	-7	-2	-19
COC(=O)c1ccc(OC(=O)CCc2cc(OC)c(OC)c(OC)c2)cc1	0.038	-15	0.062	5	-12	-8
Cc1cccc(CN2CCN(C(=O)c3ccccc3F)CC2)c1	-1	43	6.2*	-4	-11	-5
C=CCn1c(C)c(C(C)=O)c(N2CCN(C(c3ccccc3)c3ccccc3)CC2)nc1=S	-0.23	0	-0.039	-4	72*	-49
CCn1c(-c2nn(-c3ccc(C)cc3)ccc2=O)n[nH]c1=S	1.3	88*	0.02	3	-22	-9
O=C(NC(=S)Nc1ccc(Cc2ccncc2)cc1)c1ccccc1F	0.83	-3	0.02	-9	39	-10
CN(Cc1ccccc1)C(=O)c1oc(=O)c2ccccc2c1-c1ccccc1	-1.1	-4	-2.2	-8	29	-1
CCC(=O)OCCNc1cc(Sc2nc3ccccc3s2)c2nonc2c1[N+](=O)[O-]	3.2	-4	-2.4	0	95*	-11
CCn1c(SC(C)C(=O)O)nc2sc3c(c2c1=O)CCC3 (stereo unspecified)	26*	46	1.7	1	-6	6
